Assay results: ChEMBL document CHEMBL1240360, “TMC278, a next-generation nonnucleoside reverse transcriptase inhibitor (NNRTI), active against wild-type and NNRTI-resistant HIV-1” (Antimicrob Agents Chemother, 2010)

Legend:
[1] = test system: Human immunodeficiency virus 1; test: Antiviral activity against Human immunodeficiency virus 1 subtype AG infected in human MT4 cells assessed as reduction in virus induced cytopathicity; type: functional, organism-based
Summary of the method: (§1)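 Recombinant viruses were made by recombining patient-derived HIV-1 RT-PR sequences into an RT-PR-deleted HXB2 proviral clone transfected into MT4 cells. Subtype was assigned from PR/RT sequence by Smith-Waterman alignment to HXB2. MT4 cells (1.5 × 10^5/ml) were infected at MOI 0.01 with serially diluted compound for 5 days at 37°C. Viability was read by MTT and EC50 derived.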

[2] = test system: Human immunodeficiency virus 1; test: Antiviral activity against Human immunodeficiency virus 1 3B infected in human MT4 cells assessed as reduction in virus induced cytopathicity; type: functional, organism-based
Summary of the method: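 MT4 cells (1.5 × 10^5/ml) infected with HIV-1 IIIB at MOI 0.01 and added to serially diluted compound. Cultures incubated 5 days at 37°C under 5% CO2. Cell viability, as protection from virus-induced killing, read by MTT tetrazolium colorimetry. EC50 reported as median with first to third quartiles over n experiments.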

[3] = test system: Human immunodeficiency virus 1; test: Antiviral activity against Human immunodeficiency virus 1 subtype C infected in human MT4 cells assessed as reduction in virus induced cytopathicity; type: functional, organism-based; summary of the method: as §1
[4] = test system: Human immunodeficiency virus 1; test: Antiviral activity against Human immunodeficiency virus 1 subtype (H) infected in human MT4 cells assessed as reduction in virus induced cytopathicity; type: functional, organism-based; summary of the method: as §1
[5] = test system: Human immunodeficiency virus 1; test: Antiviral activity against Human immunodeficiency virus 1 subtype BG infected in human MT4 cells assessed as reduction in virus induced cytopathicity; type: functional, organism-based; summary of the method: as §1
[6] = test system: Human immunodeficiency virus 1; test: Antiviral activity against Human immunodeficiency virus 1 subtype D infected in human MT4 cells assessed as reduction in virus induced cytopathicity; type: functional, organism-based; summary of the method: as §1
[7] = test system: Human immunodeficiency virus 1; test: Antiviral activity against Human immunodeficiency virus 1 subtype G infected in human MT4 cells assessed as reduction in virus induced cytopathicity; type: functional, organism-based; summary of the method: as §1
[8] = test system: Human immunodeficiency virus 1; test: Antiviral activity against Human immunodeficiency virus 1 subtype F1 infected in human MT4 cells assessed as reduction in virus induced cytopathicity; type: functional, organism-based; settings: Human immunodeficiency virus 1, subtype F1, MT4; summary of the method: as §1
[9] = test system: Human immunodeficiency virus 1; test: Antiviral activity against Human immunodeficiency virus 1 subtype AE infected in human MT4 cells assessed as reduction in virus induced cytopathicity; type: functional, organism-based; summary of the method: as §1
MT4 = test: Cytotoxicity against human MT4 cells by cell based assay
Summary of the method: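 Cytotoxicity in MT4 cells from cell-based assays gave a 50% cytotoxic concentration, reported as a median with first- to third-quartile values over the stated number of experiments.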

[10] = test system: Human immunodeficiency virus 1; test: Antiviral activity against Human immunodeficiency virus 1 subtype A1 infected in human MT4 cells assessed as reduction in virus induced cytopathicity; type: functional, organism-based; settings: Human immunodeficiency virus 1, subtype A1, MT4; summary of the method: as §1
[11] = test system: Human immunodeficiency virus 2; test: Antiviral activity against Human immunodeficiency virus 2 ROD infected in human MT4 cells assessed as reduction in virus induced cytopathicity; type: functional, organism-based; settings: Human immunodeficiency virus 2, ISOLATE ROD
Summary of the method: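 MT4 cells (1.5 × 10^5/ml) infected with HIV (MOI 0.01) were added to serial compound dilutions and incubated 5 days at 37°C in 5% CO2. Protection from virus-induced cell death was read by MTT tetrazolium colorimetry, giving an EC50 in micromolar.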

## Cc1ccnc2c1NC(=O)c1cccnc1N2C1CC1 [NEVIRAPINE]
[1]
  EC50: 14.4 nM
[2]
  EC50: 34.1 nM
[3]
  EC50: < 4.88 nM
[4]
  EC50: 34.1 nM
[5]
  EC50: 26 nM
[6]
  EC50: 24.2 nM
[7]
  EC50: 24.6 nM
[8]
  EC50: 14.9 nM
[9]
  EC50: 8.94 nM
MT4
  Activity: > 32 µM
[10]
  EC50: 9.32 nM
[11]
  EC50: > 31200 nM
